Assay results gathered from unrelated publications.
Protocols differ between the studies behind these lines.
Medium: Caco-2

Compound | conditions | Papp B→A [×10⁻⁶ cm/s]
COc1cc(NC(=O)Cn2cc(Cl)c3cc(F)c(-c4cnn(C)c4)cc32)cc(OC)c1OC |  | 1.51
N#C[C@@]1(c2ccc3c(N)ncnn23)O[C@H](CO)[C@@H](O)[C@H]1O | 10 µM, 2 h | 25.4
C=CC(=O)NC1CCN(c2ncc3ncnc(Nc4ccc(Oc5ccc6c(c5)ncn6C)c(C)c4)c3n2)CC1 |  | ~9
N#Cc1ccc(C[C@H](Nc2c(Nc3ccc(Br)cc3)c(=O)c2=O)C(=O)N2CCc3ccccc32)cc1 | 100 µM, 2 h | 249
C[C@@H]1O[C@@H](OC[C@H]2O[C@@H](Oc3c(-c4ccc(OCCO)c(OCCO)c4)oc4cc(OCCO)cc(O)c4c3=O)[C@H](O)[C@@H](O)[C@@H]2O)[C@H](O)[C@H](O)[C@H]1O | 100 µg/mL, 2 h | 2.67
Cc1cc(C)c(CNC(=O)c2cc(Cl)c3c(c2C)O[C@@](C)([C@H]2CC[C@H](N(C)C)CC2)O3)c(=O)[nH]1 | 30 µM | 19
N#Cc1ccc(C[C@H](NC(=O)c2cc3cc(F)ccc3[nH]2)C(=O)N2CCc3ccccc32)cc1 | 100 µM, 2 h | 386
C[C@H]1O[C@@H](O[C@H]2[C@@H](O)C[C@H](O[C@H]3[C@@H](O)C[C@H](O[C@H]4CC[C@@]5(C)[C@H](CC[C@@H]6[C@@H]5C[C@@H](O)[C@]5(C)[C@@H](C7=CC(=O)OC7)CC[C@]65O)C4)O[C@@H]3C)O[C@@H]2C)C[C@H](O)[C@@H]1O | 10 µM, 2 h | 13.6
O=c1c(-c2ccc(O)cc2)coc2cc(O)ccc12 | 100 µg/mL, 2 h | 4.98
CCCCCCOC(=O)NC(=N)c1ccc(NCc2nc3cc(C(=O)N(CCC(=O)OCC)c4ccccn4)ccc3n2C)cc1 | 5 µM, 2 h | 1.1
O=C(CCc1ccc(O)cc1)c1c(O)cc(O)cc1O[C@@H]1O[C@H](CO)[C@@H](O)[C@H](O)[C@H]1O | 100 µg/mL, 2 h | 5.39
N#Cc1ccc(C[C@H](Nc2nnc(-c3ccc(F)cc3)o2)C(=O)N2CCc3ccccc32)cc1 | 100 µM, 2 h | 237
CC[C@]1(O)C[C@@H]2CN(CCc3c([nH]c4ccccc34)[C@@](C(=O)OC)(c3cc4c(cc3OC)N(C)[C@H]3[C@@](O)(C(=O)OC)[C@H](OC(C)=O)[C@]5(CC)C=CCN6CC[C@]43[C@@H]65)C2)C1 | 10 µM, 2 h | 22.9
Oc1cc(O)c2c(c1)O[C@H](c1ccc(O)c(O)c1)[C@H](O)C2 | 100 µg/mL, 2 h | 0.55
